# Source: ChEMBL document CHEMBL2390929, “New nitric oxide donating 1,2,4-triazole/oxime hybrids: synthesis, investigation of anti-inflammatory, ulceroginic liability and antiproliferative activities” (Bioorg Med Chem, 2013)
# How the values were obtained:
# [1] = tested on: MDA-MB-468; experiment: Cytotoxicity against human MDA-MB-468 cells assessed as cell growth at 10^-5 M after 48 hrs by SRB assay; format: functional; conditions: MDA-MB-468, 48 h, read-out: Activity
# Method in brief: (§1)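 NCI 60-cell-line primary one-dose screen across nine tumour subpanels. Compound added at a single concentration of 10^-5 M and cultures incubated 48 h. Endpoint was sulforhodamine B protein staining read spectrophotometrically, with growth expressed as percent of untreated control cells.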
# [2] = tested on: 786-0; experiment: Cytotoxicity against human 786-0 cells assessed as cell growth at 10^-5 M after 48 hrs by SRB assay; format: functional; conditions: 786-0, 48 h, read-out: Activity; method in brief: as §1
# [3] = tested on: M14; experiment: Cytotoxicity against human M14 cells assessed as cell growth at 10^-5 M after 48 hrs by SRB assay; format: functional; conditions: M14, 48 h, read-out: Activity; method in brief: as §1
# [4] = tested on: MDA-MB-231; experiment: Cytotoxicity against human MDA-MB-231 cells assessed as cell growth at 10^-5 M after 48 hrs by SRB assay; format: functional; conditions: MDA-MB-231, 48 h, read-out: Activity; method in brief: as §1
# [5] = tested on: HL-60(TB); experiment: Cytotoxicity against human HL-60(TB) cells assessed as cell growth at 10^-5 M after 48 hrs by SRB assay; format: functional; conditions: HL-60, 48 h, read-out: Activity
# Method in brief: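 NCI 60-cell-line one-dose screen: compound added to cultures at a single concentration of 10^-5 M, incubated 48 h. End point by sulforhodamine B protein staining, read spectrophotometrically. Value is percent growth of treated cells relative to untreated control cells.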
# [6] = tested on: SK-MEL-28; experiment: Cytotoxicity against human SK-MEL-28 cells assessed as cell growth at 10^-5 M after 48 hrs by SRB assay; format: functional; conditions: SK-MEL-28, 48 h, read-out: Activity
# Method in brief: (§2)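 NCI-60 one-dose screen across nine tumour subpanels. Each agent added once at 10^-5 M, cultures incubated 48 h. Endpoint is sulforhodamine B protein staining read spectrophotometrically. Output is percent growth of treated cells relative to untreated controls.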
# [7] = tested on: NCI-H460; experiment: Cytotoxicity against human NCI-H460 cells assessed as cell growth at 10^-5 M after 48 hrs by SRB assay; format: functional; conditions: NCI-H460, 48 h, read-out: Activity; method in brief: as §1
# [8] = tested on: ACHN; experiment: Cytotoxicity against human ACHN cells assessed as cell growth at 10^-5 M after 48 hrs by SRB assay; format: functional; conditions: read-out: Activity; method in brief: as §1
# [9] = tested on: SNB-75; experiment: Cytotoxicity against human SNB75 cells assessed as cell growth at 10^-5 M after 48 hrs by SRB assay; format: functional; conditions: SNB-75, 48 h, read-out: Activity; method in brief: as §2
# [10] = tested on: NCI-H23; experiment: Cytotoxicity against human NCI-H23 cells assessed as cell growth at 10^-5 M after 48 hrs by SRB assay; format: functional; conditions: NCI-H23, 48 h, read-out: Activity; method in brief: as §1
# [11] = tested on: BT-549; experiment: Cytotoxicity against human BT549 cells assessed as cell growth at 10^-5 M after 48 hrs by SRB assay; format: functional; conditions: BT-549, 48 h, read-out: Activity; method in brief: as §1
# [12] = tested on: Rattus norvegicus; experiment: Antiinflammatory activity in albino rat assessed as inhibition of carrageenan-induced paw edema at 0.28 mmol/kg, po after 3 hrs relative to control; format: functional
# Method in brief: (§3)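 Adult male albino rats (120–140 g), four per group, fasted 24 h with water allowed. Test agent suspended in 0.5% w/v aqueous CMC and given orally at 0.28 mmol/kg; controls received CMC alone. After 30 min, 0.1 mL fresh 1% carrageenan in saline was injected subplantar into the right hind paw and saline into the left. Paw thickness was measured by Vernier caliper; % inhibition = [(VR−VL)control − (VR−VL)treated]/(VR−VL)control ×100. Mean ± SEM, one-way ANOVA.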
# [13] = tested on: Rattus norvegicus; experiment: Antiinflammatory activity in albino rat assessed as inhibition of carrageenan-induced paw edema at 0.28 mmol/kg, po after 4 hrs relative to control; format: functional; method in brief: as §3
# [14] = tested on: UACC-62; experiment: Cytotoxicity against human UACC62 cells assessed as cell growth at 10^-5 M after 48 hrs by SRB assay; format: functional; conditions: UACC-62, 48 h, read-out: Activity; method in brief: as §2
# [15] = Induction of nitric oxide release in phosphate buffer at pH 7.4 at 0.1 mM after 3 hrs by Griess method in presence of 0.5 mM of N-acetylcysteine; format: physicochemical; conditions: pH 7.4, 3 h, 100 µM
# Method in brief: (§4)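 Compound in DMF diluted to final 10^-4 M in 1:1 50 mM phosphate buffer pH 7.4/MeOH with 5×10^-4 M N-acetylcysteine, 37 °C. Aliquot mixed with Griess reagent, 10 min at room temperature, A546 read. Nitrite quantified against sodium nitrite standards (10–80 nmol/mL); NO expressed as mol/mol. n = 4 reaction mixtures per compound.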
# [16] = tested on: OVCAR-4; experiment: Cytotoxicity against human OVCAR4 cells assessed as cell growth at 10^-5 M after 48 hrs by SRB assay; format: functional; conditions: OVCAR-4, 48 h, read-out: Activity; method in brief: as §1
# [17] = tested on: K562; experiment: Cytotoxicity against human K562 cells assessed as cell growth at 10^-5 M after 48 hrs by SRB assay; format: functional; conditions: K562, 48 h, read-out: Activity; method in brief: as §1
# [18] = tested on: SN12C; experiment: Cytotoxicity against human SN12C cells assessed as cell growth at 10^-5 M after 48 hrs by SRB assay; format: functional; conditions: read-out: Activity; method in brief: as §2
# [19] = Induction of nitric oxide release in phosphate buffer at pH 7.4 at 0.1 mM after 2 hrs by Griess method in presence of 0.5 mM of N-acetylcysteine; format: physicochemical; conditions: pH 7.4, 2 h, 100 µM; method in brief: as §4
# [20] = tested on: IGROV-1; experiment: Cytotoxicity against human IGROV1 cells assessed as cell growth at 10^-5 M after 48 hrs by SRB assay; format: functional; conditions: IGROV-1, 48 h, read-out: Activity; method in brief: as §1
# [21] = tested on: HOP-62; experiment: Cytotoxicity against human HOP62 cells assessed as cell growth at 10^-5 M after 48 hrs by SRB assay; format: functional; conditions: HOP-62, 48 h, read-out: Activity; method in brief: as §1
# [22] = tested on: Rattus norvegicus; experiment: Antiinflammatory activity in albino rat assessed as inhibition of carrageenan-induced paw edema at 0.28 mmol/kg, po after 1 hr relative to control; format: functional; method in brief: as §3
# [23] = tested on: Rattus norvegicus; experiment: Antiinflammatory activity in albino rat assessed as inhibition of carrageenan-induced paw edema at 0.28 mmol/kg, po after 2 hrs relative to control; format: functional; method in brief: as §3
# [24] = tested on: HCT-15; experiment: Cytotoxicity against human HCT15 cells assessed as cell growth at 10^-5 M after 48 hrs by SRB assay; format: functional; conditions: HCT-15, 48 h, read-out: Activity; method in brief: as §1
# [25] = tested on: MDA-MB-435; experiment: Cytotoxicity against human MDA-MB-435 cells assessed as cell growth at 10^-5 M after 48 hrs by SRB assay; format: functional; conditions: MDA-MB-435, 48 h, read-out: Activity; method in brief: as §1
# [26] = Induction of nitric oxide release in phosphate buffer at pH 7.4 at 0.1 mM after 1 hr by Griess method in presence of 0.5 mM of N-acetylcysteine; format: physicochemical; conditions: pH 7.4, 1 h, 100 µM; method in brief: as §4
# [27] = tested on: Hs-578T; experiment: Cytotoxicity against human Hs578T cells assessed as cell growth at 10^-5 M after 48 hrs by SRB assay; format: functional; conditions: read-out: Activity; method in brief: as §1
# [28] = tested on: A498; experiment: Cytotoxicity against human A498 cells assessed as cell growth at 10^-5 M after 48 hrs by SRB assay; format: functional; conditions: A498, 48 h, read-out: Activity; method in brief: as §1
# [29] = Induction of nitric oxide release in phosphate buffer at pH 7.4 at 0.1 mM after 6 hrs by Griess method in presence of 0.5 mM of N-acetylcysteine; format: physicochemical; conditions: pH 7.4, 6 h, 100 µM; method in brief: as §4
smiles,measurement,setting,value
CCn1c(SC/C(=N/O)c2ccccc2)nnc1-c1ccccc1,growth at 10 µM,[1],108%
same,growth at 10 µM,[2],105%
same,growth at 10 µM,[3],109%
same,growth at 10 µM,[4],94.6%
same,growth at 10 µM,[5],103%
same,growth at 10 µM,[6],106%
same,growth at 10 µM,[7],102%
same,growth at 10 µM,[8],105%
same,growth at 10 µM,[9],87.8%
same,growth at 10 µM,[10],103%
same,growth at 10 µM,[11],115%
same,inhibition in vivo at 280 µmol/kg,[12],72%
same,inhibition in vivo at 280 µmol/kg,[13],73%
same,growth at 10 µM,[14],86.2%
same,Activity,[15],0.12 mol/mol
same,growth at 10 µM,[16],85.5%
same,growth at 10 µM,[17],86%
same,growth at 10 µM,[18],88.5%
same,Activity,[19],0.08 mol/mol
same,growth at 10 µM,[20],106%
same,growth at 10 µM,[21],111%
same,inhibition in vivo at 280 µmol/kg,[22],65%
same,inhibition in vivo at 280 µmol/kg,[23],69%
same,growth at 10 µM,[24],101%
same,growth at 10 µM,[25],105%
same,Activity,[26],0.06 mol/mol
same,growth at 10 µM,[27],101%
same,growth at 10 µM,[28],69.3%
same,Activity,[29],0.13 mol/mol
